Laboratory results: ChEMBL document CHEMBL1135587, “Discovery and structure-activity relationship of N-(ureidoalkyl)-benzyl-piperidines as potent small molecule CC chemokine receptor-3 (CCR3) antagonists” (J Med Chem, 2002)

Columns and labels:
[1] = biological target: T1, C-C chemokine receptor type 3 (Homo sapiens) (UniProt P51677); assay: Evaluated for its inhibitory activity against human Chemokine receptor type 3 expressed in chinese hamster ovary cells at 5 uM; type: cell-based; details: CHO
T1 sequence (whole entry): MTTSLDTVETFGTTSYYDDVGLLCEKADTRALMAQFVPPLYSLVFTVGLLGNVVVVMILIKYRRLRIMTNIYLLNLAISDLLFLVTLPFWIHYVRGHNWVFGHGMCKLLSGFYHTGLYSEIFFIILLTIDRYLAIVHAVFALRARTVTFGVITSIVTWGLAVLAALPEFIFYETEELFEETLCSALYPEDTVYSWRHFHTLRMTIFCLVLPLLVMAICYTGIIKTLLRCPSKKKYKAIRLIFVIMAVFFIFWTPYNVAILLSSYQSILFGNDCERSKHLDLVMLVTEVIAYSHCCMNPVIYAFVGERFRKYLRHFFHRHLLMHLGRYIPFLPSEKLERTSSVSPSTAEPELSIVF
Summary of the method: (§1)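 CHO cells transfected with human CCR3, 5×10^5 per well, incubated 30 min at room temperature with 150 pM (final) 125I-labeled human eotaxin and compound. Binding buffer: RPMI 1640 with 0.5% BSA, 20 mM HEPES, 5 mM MgCl2. Filtration on protamine-treated filter plates, washed with binding buffer plus 0.5 M NaCl, filter counted. Nonspecific binding defined with 100 nM eotaxin. Percent inhibition taken against compound-free total binding. IC50 values are the mean of usually three determinations.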

[2] = biological target: T1, C-C chemokine receptor type 3 (Homo sapiens); assay: Evaluated for % inhibitory activity against human Chemokine receptor type 3 expressed in chinese hamster ovary cells; type: cell-based; details: CHO; concentration not given here; summary of the method: as §1
[3] = The compound was evaluated for its intracellular calcium mobilization; type: functional, cell-based; details: Homo sapiens
Summary of the method: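 Freshly isolated human eosinophils loaded with 5 μM fluo-3 for 60 min at 37 °C, washed, then plated at 2×10^5/well in phenol red-free binding buffer. Compound or buffer added for 5 min, then eotaxin to 10 nM final, read on FLIPR. Base-to-peak fluorescence shift measured in duplicate; inhibition at graded concentrations expressed as percent of the compound-free eotaxin control to give IC50.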

[4] = biological target: T2, C-C chemokine receptor type 3 (Homo sapiens, UniProt P51677); assay: Inhibitory activity against recombinant human Chemokine receptor type 3 (CCR3) expressed in chinese hamster ovary cells; type: cell-based, CHO; summary of the method: as §1
T2 sequence (P51677 whole entry): T1 sequence (whole entry)

[5] = The compound was evaluated for its eotaxin-induced chemotaxis; type: functional, Homo sapiens
Summary of the method: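 Freshly isolated human eosinophils at 1×10^6 cells/mL in RPMI 1640/0.1% BSA; cells and 20 nM human eotaxin each mixed 1:1 with compound-containing medium. Eotaxin/compound in the lower well, cells/compound above, across a 5 μm PVP-free polycarbonate filter, 45 min at 37 °C. Filter wiped, dried and Wright Giemsa-stained; migrated cells counted by microscopy.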

[6] = biological target: T1, C-C chemokine receptor type 3 (Homo sapiens); assay: Evaluated for its inhibitory activity against Chemokine receptor type 3 at 5 uM; summary of the method: as §1
[7] = biological target: T2, C-C chemokine receptor type 3; assay: Evaluated for its inhibitory activity against human Chemokine receptor type 3 expressed in chinese hamster ovary cells; type: cell-based, CHO
Summary of the method: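 Competition binding on CHO cells transfected with human CCR3, 5×10^5 cells per well, against 125I-human eotaxin at 150 pM final. Binding buffer: RPMI 1640 with 0.5% BSA, 20 mM HEPES, 5 mM MgCl2. Incubated 30 min at room temperature, then filtered on protamine-treated plates and washed with buffer plus 0.5 M NaCl before counting. Background binding defined with 100 nM eotaxin. Percent inhibition taken against the compound-free total. Values usually mean of three determinations.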

[8] = biological target: T1, C-C chemokine receptor type 3 (Homo sapiens); assay: Evaluated for its inhibitory activity against human Chemokine receptor type 3 expressed in chinese hamster ovary cells at 10 uM; type: cell-based; details: CHO; summary of the method: as §1
[9] = biological target: T3, C-C chemokine receptor type 1 (Homo sapiens, UniProt P32246); assay: Inhibitory activity against human Chemokine receptor type 1 expressed in chinese hamster ovary cells; type: cell-based, CHO
T3 sequence (P32246 whole entry): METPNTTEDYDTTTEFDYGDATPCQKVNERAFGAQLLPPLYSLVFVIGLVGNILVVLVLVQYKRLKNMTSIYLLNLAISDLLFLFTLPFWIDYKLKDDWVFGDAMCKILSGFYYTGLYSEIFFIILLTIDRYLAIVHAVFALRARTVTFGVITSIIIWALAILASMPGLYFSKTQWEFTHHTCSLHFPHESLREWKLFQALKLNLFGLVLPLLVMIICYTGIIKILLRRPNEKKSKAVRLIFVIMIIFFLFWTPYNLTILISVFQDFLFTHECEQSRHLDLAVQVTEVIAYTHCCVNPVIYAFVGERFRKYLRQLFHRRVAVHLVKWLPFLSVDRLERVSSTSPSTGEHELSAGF

[10] = biological target: T1, C-C chemokine receptor type 3 (Homo sapiens); assay: Evaluated for its % inhibitory activity against Chemokine receptor type 3 at 5 uM; summary of the method: as §1
[11] = biological target: T1, C-C chemokine receptor type 3 (Homo sapiens); assay: Evaluated for its % inhibitory activity against human Chemokine receptor type 3 expressed in chinese hamster ovary cells; type: cell-based; details: CHO; concentration not given here; summary of the method: as §1

IC50 [4] | IC50 [9] | SMILES | also measured
0.003 µM |  | CC(=O)c1cccc(NC(=O)Nc2ccc(C(N)=O)cc2CN2CCC(Cc3ccc(F)cc3)CC2)c1 | IC50 [3]: 0.0095 µM
3.4 µM | > 10 µM | O=C(NCc1ccccc1)Nc1ccccc1CN1CCC(Cc2ccccc2)CC1 | 
3.9 µM | > 50 µM | O=C(Nc1ccccc1CN1CCC(Cc2ccccc2)CC1)NC1CCN(Cc2ccccc2)CC1 | 
0.75 µM | > 10 µM | COc1ccc(NC(=O)Nc2ccccc2CN2CCC(Cc3ccccc3)CC2)cc1 | 
0.0026 µM |  | CC(=O)c1cccc(NC(=O)Nc2ccccc2CCN2CCC(Cc3ccc(F)cc3)CC2)c1 | IC50 [5]: 0.071 µM
2.6 µM | > 10 µM | O=C(NCCCO)Nc1ccccc1CN1CCC(Cc2ccccc2)CC1 | 
8.3 µM | < 0.78 µM | O=C(NCc1ccccc1)NCC(CCCN1CCC(O)(c2ccc(Cl)cc2)CC1)(c1ccccc1)c1ccccc1 | 
0.002 µM |  | CNC(=O)c1cccc(NC(=O)Nc2ccccc2)c1CN1CCC(Cc2ccc(F)cc2)CC1 | IC50 [3]: 0.0043 µM
0.008 µM |  | COC(=O)c1cccc(NC(=O)Nc2cccc(C(C)=O)c2)c1CN1CCC(Cc2ccc(F)cc2)CC1 | IC50 [3]: 0.0082 µM; IC50 [5]: 0.076 µM
0.001 µM |  | CNC(=O)c1cccc(NC(=O)Nc2cccc(C(C)=O)c2)c1CN1CCC(Cc2ccc(F)cc2)CC1 | IC50 [3]: 0.0014 µM; IC50 [5]: 0.03 µM

Continued, compound first:

SMILES | IC50 [4] | IC50 [9] | also measured
O=C(Nc1ccccc1)Nc1cccc(C(O)CN2CCC(Cc3ccccc3)CC2)c1 (centres undefined) |  |  | inhibition [1]: 71%
COc1ccc(NC(=O)Nc2ccc(CN3CCC(Cc4ccccc4)CC3)cc2)cc1 |  |  | inhibition [2]: 48%
CNC(=O)c1ccc(NC(=O)Nc2cccc(C(C)=O)c2)c(CN2CCC(Cc3ccc(F)cc3)CC2)c1 | 0.008 µM |  | IC50 [3]: 0.0118 µM
CNC(=O)c1cccc(NC(=O)Nc2cccc(OC)c2)c1CN1CCC(Cc2ccc(F)cc2)CC1 | 0.002 µM |  | IC50 [3]: 0.0042 µM
CC(=O)c1cccc(NC(=O)Nc2cccc(C(N)=O)c2CN2CCC(Cc3ccc(F)cc3)CC2)c1 | 0.002 µM |  | IC50 [3]: 0.0059 µM; IC50 [5]: 0.046 µM
O=C(Nc1ccccc1)Nc1ccccc1/C(CN1CCC(Cc2ccccc2)CC1)=N\O |  |  | inhibition [6]: 59%
OC1(c2ccc(Cl)cc2)CCN(Cc2ccccc2)CC1 |  |  | IC50 [7]: 18.7 µM
OC1(c2ccc(Cl)cc2)CCN(CCc2ccccc2)CC1 |  |  | inhibition [8]: 19%
O=C(NCC(CCCN1CCC(O)(c2ccc(Cl)cc2)CC1)(c1ccccc1)c1ccccc1)Nc1ccc(C(F)(F)F)cc1 | 5.2 µM | 0.89 µM | 
O=C(Nc1cc(F)ccc1F)Nc1ccccc1CN1CCN(Cc2ccccc2)CC1 |  |  | inhibition [1]: 28%
O=C(NCC(CCCN1CCC(O)(c2ccc(Cl)cc2)CC1)(c1ccccc1)c1ccccc1)Nc1cc(F)ccc1F | 5.7 µM | 1.34 µM | 
O=C(Nc1ccc(F)cc1F)Nc1ccccc1C(=O)CN1CCC(Cc2ccccc2)CC1 |  |  | inhibition [10]: 35%
O=C(NCC(CCCN1CCC(O)(c2ccc(Cl)cc2)CC1)(c1ccccc1)c1ccccc1)Nc1cccc(C(F)(F)F)c1 | 19.3 µM | 1.41 µM | 
COC(=O)N1CCC(NC(=O)NCC(CCCN2CCC(O)(c3ccc(Cl)cc3)CC2)(c2ccccc2)c2ccccc2)CC1 | 5.3 µM | 0.5 µM | 
CNC(=O)c1cccc(NC(=O)Nc2cccc(C#N)c2)c1CN1CCC(Cc2ccc(F)cc2)CC1 | 0.001 µM |  | IC50 [3]: 0.0053 µM
COC(=O)c1ccc(CN2CCC(Cc3ccccc3)CC2)c(NC(=O)Nc2cccc(C#N)c2)c1 |  |  | inhibition [11]: 72%

SMILES | IC50 [4] | IC50 [9] | also measured
O=C(Nc1ccc2c[nH]nc2c1)Nc1ccccc1CN1CCC(Cc2ccccc2)CC1 | 0.45 µM | > 10 µM | 
N#Cc1cccc(NC(=O)Nc2ccccc2C(O)CN2CCC(Cc3ccccc3)CC2)c1 (centres undefined) | 0.049 µM | > 10 µM | 
O=C(NCC(CCCN1CCC(O)(c2ccc(Cl)cc2)CC1)(c1ccccc1)c1ccccc1)Nc1ccncc1 | 3.5 µM | 0.167 µM | 
COc1cccc(NC(=O)Nc2ccccc2C(O)CN2CCC(Cc3ccccc3)CC2)c1 (centres undefined) | 0.081 µM | > 10 µM | 
O=C(Nc1cc(F)ccc1F)Nc1ccccc1CN1CCC(O)(c2ccc(Cl)cc2)CC1 |  |  | inhibition [1]: 21%
O=C(NCCCCO)NCC(CCCN1CCC(O)(c2ccc(Cl)cc2)CC1)(c1ccccc1)c1ccccc1 | 5.95 µM | 0.24 µM | 
O=C(NCCCO)NCC(CCCN1CCC(O)(c2ccc(Cl)cc2)CC1)(c1ccccc1)c1ccccc1 | 2.35 µM | 0.031 µM | 
N#Cc1cccc(NC(=O)Nc2ccccc2CN2CCC(Cc3ccccc3)CC2)c1 | 0.75 µM | > 10 µM | 
CC(C)NC(=O)NCC(CCCN1CCC(O)(c2ccc(Cl)cc2)CC1)(c1ccccc1)c1ccccc1 | 6.1 µM | < 0.78 µM | 
O=C(Nc1cc(F)ccc1F)Nc1ccccc1N1CCC(Cc2ccccc2)CC1 |  |  | inhibition [1]: 9%
N#Cc1cccc(NC(=O)Nc2ccc(CN3CCC(Cc4ccccc4)CC3)cc2)c1 |  |  | inhibition [1]: 47%
CNC(=O)NCC(CCCN1CCC(O)(c2ccc(Cl)cc2)CC1)(c1ccccc1)c1ccccc1 | 8.3 µM | < 0.78 µM | 
O=C(Nc1ccccc1)Nc1ccccc1CN1CCC(Cc2ccccc2)CC1 | 0.9 µM | > 10 µM | 
N#CC(CCCN1CCC(O)(c2ccc(Cl)cc2)CC1)(c1ccccc1)c1ccccc1 [BERLEX COMPOUND] | 9 µM | 0.63 µM | 
c1ccc(CCCCN2CCC(Cc3ccccc3)CC2)cc1 | 3.8 µM | > 50 µM | 
